The text below walks through data of ChEMBL document CHEMBL5104110, “Identification of 2-arylquinazolines with alkyl-polyamine motifs as potent antileishmanial agents: synthesis and biological evaluation studies” (RSC Med Chem, 2022).

In one data set the test system is Leishmania braziliensis. Description: Antileishmanial activity against Leishmania braziliensis assessed as inhibition of parasite growth. It is filed as functional, organism-based.
The next data set concerns Leishmania mexicana. Description: Antileishmanial activity against Leishmania mexicana assessed as inhibition of parasite growth. The class given is functional, organism-based.
For another data set, the system named is Leishmania amazonensis. The experiment in a line: Antileishmanial activity against Leishmania amazonensis assessed as inhibition of parasite growth. The class given is functional, organism-based.
The test system of data set [1] is Leishmania donovani. The experiment in a line: Antileishmanial activity against log phase of wild type Leishmania donovani MHOM/80/IN/Dd8 promastigotes assessed as inhibition of cell growth incubated for 48 hrs by MTT assay. It is filed as functional, organism-based. The settings on record: MHOM/80/IN/Dd8, 48 h. The method in brief: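 L. donovani Dd8 promastigotes grown at 24 °C, pH 7.2, in HEPES-modified RPMI-1640 with 10% heat-inactivated FBS and antibiotics. 2 × 10^5 log-phase cells were exposed to 10–100 µM compound (10 mM DMSO stocks diluted in medium) for 48 h at 24 °C. MTT (400 µg/mL final) was added for 4 h at 37 °C, formazan dissolved in DMSO, and A540 read. IC50 was taken against untreated cells; mean ± SD of three independent experiments.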
On the technique in general: Tetrazolium assays rely on reduction of a dye to a coloured formazan, in cell work by metabolically active cells.

Data set [2] in a line: Cytotoxicity against human PMA-differentiated THP-1 macrophages assessed as inhibition of cell growth by MTT assay. It is filed as toxicity, cell-based, Macrophage. The method, boiled down:
(§1)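 About 2 × 10^5 THP-1 monocytes were differentiated with 20 ng/mL PMA for 48 h at 37 °C, and non-adherent cells were washed off with serum-free medium. Adherent macrophages were exposed to 10, 20, 50 and 100 µM compound for 48 h at 37 °C in 5% CO2. Viability was read by MTT.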

Data set [3] in a line: Selectivity index, ratio of IC50 for cytotoxicity against PMA-differentiated THP-1 macrophages to IC50 for antileishmanial activity against log phase of wild type Leishmania donovani MHOM/80/IN/Dd8 promastigotes. It is filed as toxicity. The settings on record: human; read-out: Ratio IC50.
The test system of data set [4] is Leishmania donovani. Description: Induction of ROS generation in wild type Leishmania donovani MHOM/80/IN/Dd8 promastigotes at 5 uM incubated for 24 hrs by MitoSOX red dye based fluorescence spectrophotometric analysis relative to control. The class given is functional. The method, boiled down:
(§2)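 Promastigotes at about 1 × 10^6/mL were treated at ~5 or ~10 µM for 3, 6, 24 and 48 h, with 0.2% DMSO as vehicle and antimycin A (10 µM) as positive control. Cells were washed twice in HBSS and stained with 5 µM MitoSOX red for 20 min at 25 °C. Fluorescence was read at 510/580 nm ex/em.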

Data set [5] deals with Leishmania donovani. The experiment in a line: Induction of ROS generation in wild type Leishmania donovani MHOM/80/IN/Dd8 promastigotes at 10 uM incubated for 24 hrs by MitoSOX red dye based fluorescence spectrophotometric analysis. It is filed as functional. The method, boiled down: as §2
Data set [6] concerns Leishmania donovani. Description: Induction of ROS generation in wild type Leishmania donovani MHOM/80/IN/Dd8 promastigotes at 5 to 10 uM incubated for 48 hrs by MitoSOX red dye based fluorescence spectrophotometric analysis. It is filed as functional, organism-based. The settings on record: dose 5-10 µM. The method in brief: as §2
The test system of data set [7] is Leishmania donovani. The experiment in a line: Induction of ROS generation in wild type Leishmania donovani MHOM/80/IN/Dd8 promastigotes incubated for 24 hrs by MitoSOX red dye based fluorescence spectrophotometric analysis. The class given is functional, organism-based. The method in brief:
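Promastigotes were grown at 24 °C in HEPES-modified RPMI-1640 with 10% heat-inactivated FBS, pH 7.2. About 1 × 10^6 parasites/ml were exposed to ~5 µM or ~10 µM test compound. Controls were untreated cells, antimycin A (10 µM) and 0.2% DMSO vehicle. Cells were washed twice in HBSS and stained with 5 µM MitoSOX red for 20 min at 25 °C. Fluorescence was read at ex 510/em 580 nm.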

Data set [8] deals with Leishmania donovani. The experiment in a line: Antileishmanial activity against Leishmania donovani assessed as inhibition of parasite growth incubated for 2 hrs by y [3H]thymidine incorporation assay. It is filed as functional, organism-based. (In general: Dividing cells build labelled thymidine or BrdU into new DNA.)
In another data set the test system is Macrophage. Description: Cytotoxicity against human PMA-differentiated THP-1 macrophages assessed as inhibition of cell growth measured upto 100 uM by MTT assay. It is filed as toxicity, cell-based. The method in brief: as §1
For data set [9], the system named is Leishmania donovani. The experiment in a line: Antileishmanial activity against amastigote stage of Leishmania donovani MHOM/SD/62/IS-CL2D assessed as inhibition of parasite growth incubated for 3 days by CellTiter 96 Aqueous Non-Radioactive Cell Proliferation Assay. It is filed as functional, organism-based. The settings on record: 72 h.

Values after ≈ are worked out from the molar mass of the structure shown. Active and inactive are the calls of the source. The calls are words filed in the database; no cut-off is given here.

One may read the EC50 as the midpoint of the concentration-response curve. For orientation: IC50 means the midpoint of a concentration-inhibition curve.

For the molecule `COc1cccc(-c2nc(O)c3ccccc3n2)c1`, the concentration giving a half-maximal response (EC50) in the data set on Leishmania braziliensis was determined as 4.89 µM; in the data set on Leishmania mexicana it was 5.29 µM; in the data set with Leishmania amazonensis it was 9.14 µM.
For the molecule `COc1cc(-c2nc(NCCCN(C)C)c3ccccc3n2)cc(OC)c1OC`, the IC50 with Leishmania donovani [1] was determined as 29.5 µM; in [2] it was 61 µM. Besides, the selectivity ratio in data set [3] is 2.06.
On the same counts, the results for `COc1cccc(-c2nc(NCCCN(C)C)c3ccccc3n2)c1` are 5.5 µM, 37 µM and 6.72.
The corresponding values for `CN(C)CCCNc1nc(-c2ccccc2)nc2ccccc12` are 9 µM, greater than 100 µM and greater than 11.1.
On the same counts, the results for `NCCCCNc1nc(-c2ccc(F)cc2)nc2ccccc12` are 32.5 µM, 64 µM and 1.96.
For `Oc1ccc(-c2nc(NCCCN3CCOCC3)c3ccccc3n2)cc1`, the IC50 in the data set with Leishmania donovani [1] turned out to be 50 µM; in data set [2], 71 µM. Besides, in data set [3], the selectivity ratio was 1.42.
On to `COc1ccc(-c2nc(NCCN(C)C)c3ccccc3n2)cc1`, for which the figures for the IC50 (in the data set on Leishmania donovani [1]; in data set [2]) were 5 µM and 57 µM, respectively. Also, the selectivity ratio in data set [3] came out at 11. Further, the Activity is listed as 50% with Leishmania donovani [4] and 82% with Leishmania donovani [5]. The outcome in the data set with Leishmania donovani [6] was Active.
Regarding `COc1ccc(-c2nc(NCCCN3CCOCC3)c3ccccc3n2)cc1O`, the IC50 with Leishmania donovani [1] is 19 µM; in data set [2] it was 33.5 µM. Also, the selectivity ratio in data set [3] was found to be 1.76.
The corresponding values for `COc1cc(-c2nc(NCCN(C)C)c3ccccc3n2)cc(OC)c1OC` are 6.5 µM, 50 µM and 7.69.
Take `COc1ccc(-c2nc(NCCCN(C)C)c3ccccc3n2)cc1`: the IC50 was found to be 5 µM in the data set on Leishmania donovani [1] and 67.5 µM in data set [2]. For the same molecule, the selectivity ratio in data set [3] came out at 13.5. Also, the Activity in the data set on Leishmania donovani [4] came out at 63%; with Leishmania donovani [5], 119%. Further, the result in the data set on Leishmania donovani [6] was Active.
On to `CCCCCC[C@H]1C(=O)O[C@H](C)[C@H](NC(=O)c2cccc(NC=O)c2O)C(=O)O[C@@H](C)[C@@H]1OC(=O)CC(C)C`, for which the result in the data set on Leishmania donovani [7] was Active.
Regarding `C=CC(C)(C)c1cc(/C=C/C(=O)c2ccc(O)cc2)c(OC)cc1O` [LICOAGROCHACONE A], in the data set on Leishmania donovani [8], the IC50 came out at 4 µg/mL (≈ 11.8 µM).
Regarding `CN(C)CCCNc1nc(-c2ccc(F)cc2)nc2ccccc12`, the figures for the IC50 (in the data set with Leishmania donovani [1]; in data set [2]) were 13 µM and 63 µM, respectively. The selectivity ratio in data set [3] worked out at 4.84.
The corresponding values for `CN(C)CCNc1nc(-c2ccc(O)cc2)nc2ccccc12` are 5.5 µM, 51 µM and 9.27.
The corresponding values for `COc1cc(-c2nc(NCCCN3CCN(C)CC3)c3ccccc3n2)cc(OC)c1OC` are 90 µM, 54 µM and 0.6.
On to `COc1cc(-c2nc(NCCCN3CCOCC3)c3ccccc3n2)cc(OC)c1OC`, for which, in the data set on Macrophage, the Activity entry is given as “Toxic”.
As for `CN1CCN(CCCNc2nc(-c3ccc(Cl)cc3)nc3ccccc23)CC1`, in the data set with Leishmania donovani [1], the IC50 was determined as 28.5 µM.
Consider `CN(C)CCCNc1nc(-c2ccc(Cl)cc2)nc2ccccc12`, for which the IC50 in the data set with Leishmania donovani [1] amounted to 6.5 µM; in data set [2], 62 µM. Further, in data set [3], the selectivity ratio was 9.53.
Take `O=C1c2cc(I)ccc2-n2c1nc1ncccc1c2=O`: the IC50 with Leishmania donovani [9] was determined as 0.016 µg/mL (≈ 0.0427 µM).
For the molecule `NCCCCNc1nc(-c2ccc(Cl)cc2)nc2ccccc12`, the IC50 stood at 12 µM in the data set on Leishmania donovani [1] and 13 µM in data set [2]. In addition, the selectivity ratio in data set [3] came out at 1.08.
On the same counts, the results for `NCCNc1nc(-c2ccc(Cl)cc2)nc2ccccc12` are 6.5 µM, 15 µM and 2.3.
Consider `NCCNc1nc(-c2ccc(F)cc2)nc2ccccc12`, for which the IC50 with Leishmania donovani [1] amounted to 25 µM; in data set [2], 64 µM. In addition, the selectivity ratio in data set [3] was found to be 2.56.
`CN(C)CCCNc1nc(-c2ccc(O)cc2)nc2ccccc12`: the IC50 in the data set with Leishmania donovani [1] came out at 6.5 µM; in data set [2], 65 µM. Moreover, the selectivity ratio in [3] was determined as 10.
The corresponding values for `CN1CCN(CCCNc2nc(-c3ccc(F)cc3)nc3ccccc23)CC1` are 8 µM, 40 µM and 5.
The corresponding values for `CCCCCCCCCCCCCCCCOP(=O)([O-])OCC[N+](C)(C)C` [MILTEFOSINE] are 10.5 µM, 36 µM and 3.42.
The corresponding values for `COc1ccc(-c2nc(NCCCN3CCN(C)CC3)c3ccccc3n2)cc1` are 6.3 µM, 53 µM and 7.28.
On to `COc1ccc(-c2nc(NCCCN3CCOCC3)c3ccccc3n2)cc1`, for which the values for the IC50 (in the data set on Leishmania donovani [1]; in data set [2]) were 25 µM and 56 µM, respectively. The selectivity ratio in data set [3] came to 2.24.
As to `CN(C)CCNc1nc(-c2ccc(Cl)cc2)nc2ccccc12`, the IC50 in the data set on Leishmania donovani [1] came out at 7.5 µM; in data set [2], 60 µM. The selectivity ratio in data set [3] came to 8.
Turning to `COc1ccc(-c2nc(NCCN(C)C)c3ccccc3n2)cc1O`, the IC50 in the data set with Leishmania donovani [1] is 6.5 µM; in data set [2], 22.5 µM. In data set [3], the selectivity ratio was 3.46.
